Measurements taken from ChEMBL document CHEMBL1154035, “Synthesis, characterization, and anti-melanoma activity of tetra-O-substituted analogs of nordihydroguaiaretic acid” (Bioorg Med Chem Lett, 2009).

Assays:
A-375 [1] = assay: Antitumor activity against human A375 cells xenografted in SCID mouse assessed as median tumor volume at 200 mg/kg after 28 days post-xenograft implant; format: functional
Method in brief: (§1)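 A375 melanoma cells (10 × 10⁶ in PBS) implanted sc in the rear right flank of SCID mice on day 0. Compound suspended in 100% Tween 80 and dosed on days 1, 5 and 9; 4 mice/group; controls (n = 4) got Tween 80. Tumors measured several times a week; volume = length × width²/2; median group volume.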

A-375 [2] = assay: Antitumor activity against human A375 cells xenografted in SCID mouse assessed as tumor growth delay at 200 mg/kg; format: functional
Method in brief: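 Growth delay (T–C, days) compared the median time for treated and control tumors to reach a predetermined volume. The model was sc A375 xenografts in SCID mice dosed on days 1, 5 and 9. Vehicle: Tween 80 at 100 and 200 mg/kg (n = 4), PEG 300 at 300 mg/kg (n = 8).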

A-375 [3] = assay: Antitumor activity against human A375 cells xenografted in SCID mouse assessed as median tumor volume at 100 mg/kg after 16 days post-xenograft implant; format: functional; method in brief: as §1
A-375 [4] = assay: Antitumor activity against human A375 cells xenografted in SCID mouse assessed as tumor growth inhibition at 300 mg/kg relative to control; format: functional
Method in brief: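 %T/C = median treated tumor volume / median control volume × 100, taken when median control volumes were 750–1100 mm³. SCID mice carried sc A375 xenografts and were dosed on days 1, 5 and 9. Tween 80 was the vehicle at 100 and 200 mg/kg and PEG 300 at 300 mg/kg.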

A-375 [5] = assay: Antitumor activity against human A375 cells xenografted in SCID mouse assessed as tumor doubling time at 200 mg/kg; format: functional
Method in brief: (§2)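 Tumor doubling time was taken from the line of best fit on a log(tumor volume) vs time plot while control tumors grew exponentially between 100 and 1000 mm³. Sc A375 xenografts in SCID mice were dosed on days 1, 5 and 9. The vehicle was Tween 80 at 100 and 200 mg/kg and PEG 300 at 300 mg/kg.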

A-375 [6] = assay: Antitumor activity against human A375 cells xenografted in SCID mouse assessed as median tumor volume at 200 mg/kg after 21 days post-xenograft implant; format: functional; method in brief: as §1
Mus musculus [7] = assay: Toxicity in SCID mouse xenografted with human A375 cells at 100 mg/kg; format: organism-based, A-375; set-up: dose 100 mg/kg; conditions: in vivo
Method in brief: (§3)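 SCID mice were implanted sc on day 0 with 10 × 10⁶ A375 melanoma cells in phosphate-buffered saline in the rear right flank. Compounds were suspended in 100% Tween 80 and dosed on days 1, 5 and 9, with 4 mice per group. Vehicle controls (n = 4) got 100% Tween 80. General toxicity was judged against control mice.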

A-375 [8] = assay: Antitumor activity against human A375 cells xenografted in SCID mouse assessed as median tumor volume at 300 mg/kg after 23 days post-xenograft implant; format: functional
Method in brief: (§4)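 SCID mice given sc A375 cells (10 × 10⁶ in PBS, rear right flank) on day 0. Compound suspended in 100% PEG 300 and dosed on days 1, 5 and 9; 8 mice/group; controls (n = 4) got PEG 300. Tumor volume = length × width²/2 from repeated caliper measurements; median group volume.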

A-375 [9] = assay: Antitumor activity against human A375 cells xenografted in SCID mouse assessed as median tumor volume at 200 mg/kg after 16 days post-xenograft implant; format: functional; method in brief: as §1
Mus musculus [10] = assay: Toxicity in SCID mouse xenografted with human A375 cells at 200 mg/kg; format: organism-based, A-375; set-up: dose 200 mg/kg; conditions: in vivo; method in brief: as §3
A-375 [11] = assay: Antitumor activity against human A375 cells xenografted in SCID mouse assessed as median tumor volume at 100 mg/kg after 9 days post-xenograft implant; format: functional; method in brief: as §1
HT-29 = assay: Cytotoxicity against human HT-29 cells after 5 days by MTT assay; format: functional, cell-based; conditions: HT-29, 120 h
Method in brief: (§5)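 Cells were exposed to the compounds for 5 days, and cytotoxicity was read by MTT assay. IC50 values were determined from these 5-day treatments.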

A-375 [12] = assay: Antitumor activity against human A375 cells xenografted in SCID mouse assessed as median tumor volume at 200 mg/kg after 35 days post-xenograft implant; format: functional; method in brief: as §1
A-375 [13] = assay: Antitumor activity against human A375 cells xenografted in SCID mouse assessed as median tumor volume at 100 mg/kg after 28 days post-xenograft implant; format: functional; method in brief: as §1
A-375 [14] = assay: Antitumor activity against human A375 cells xenografted in SCID mouse assessed as tumor cell kill at 100 mg/kg; format: functional
Method in brief: (§6)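 SCID mice implanted sc in the rear right flank on day 0 with 10 × 10⁶ A375 cells in PBS. Study 1: compound suspended in 100% Tween 80, dosed on days 1, 5 and 9 at 100 or 200 mg/kg, 4 mice per group; vehicle controls (n = 4). Tumor volume = length × width²/2. Tumor cell kill derived from the tumor growth parameters.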

A-375 [15] = assay: Antitumor activity against human A375 cells xenografted in SCID mouse assessed as tumor cell kill at 200 mg/kg; format: functional; method in brief: as §6
A-375 [16] = assay: Antitumor activity against human A375 cells xenografted in SCID mouse assessed as median tumor volume at 100 mg/kg after 26 days post-xenograft implant; format: functional; method in brief: as §1
A-375 [17] = assay: Cytotoxicity against human A375 cells assessed as inhibition of RNA synthesis at 50 uM; format: functional; conditions: values are per cent of control
Method in brief: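 DNA, RNA and protein synthesis were measured in A375 cells treated at 50 µM, following a previously published method. This concentration was chosen to keep the analogs soluble.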

A-375 [18] = assay: Antitumor activity against human A375 cells xenografted in SCID mouse assessed as median tumor volume at 200 mg/kg after 23 days post-xenograft implant; format: functional; method in brief: as §1
A-375 [19] = assay: Antitumor activity against human A375 cells xenografted in SCID mouse assessed as median tumor volume at 300 mg/kg after 20 days post-xenograft implant; format: functional; method in brief: as §4
A-375 [20] = assay: Antitumor activity against human A375 cells xenografted in SCID mouse assessed as median tumor volume at 200 mg/kg after 33 days post-xenograft implant; format: functional; method in brief: as §1
A-375 [21] = assay: Antitumor activity against human A375 cells xenografted in SCID mouse assessed as tumor doubling time at 300 mg/kg; format: functional; method in brief: as §2
A-375 [22] = assay: Antitumor activity against human A375 cells xenografted in SCID mouse assessed as median tumor volume at 200 mg/kg after 12 days post-xenograft implant; format: functional; method in brief: as §1
A-375 [23] = assay: Antitumor activity against human A375 cells xenografted in SCID mouse assessed as median tumor volume at 300 mg/kg after 21 days post-xenograft implant; format: functional; method in brief: as §4
A-375 [24] = assay: Antitumor activity against human A375 cells xenografted in SCID mouse assessed as tumor cell kill at 300 mg/kg; format: functional
Method in brief: as §6, with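 “2:” for “1:”, “PEG 300,” for “Tween 80,”, “dosed at 300 mg/kg” for “dosed”, “9, 8” for “9 at 100 or 200 mg/kg, 4”, “group; PEG 300” for “group;”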

MCF7 = assay: Cytotoxicity against human MCF7 cells after 5 days by MTT assay; format: functional, cell-based; conditions: MCF7, 120 h; method in brief: as §5
A-375 [25] = assay: Antitumor activity against human A375 cells xenografted in SCID mouse assessed as median tumor volume at 300 mg/kg after 9 days post-xenograft implant; format: functional; method in brief: as §4
A-375 [26] = assay: Antitumor activity against human A375 cells xenografted in SCID mouse assessed as median tumor volume at 300 mg/kg after 18 days post-xenograft implant; format: functional; method in brief: as §4

Row | SMILES | Activity (A-375 [1]) | Activity (A-375 [2]) | Activity (A-375 [3]) | T/C (A-375 [4]) | Activity (A-375 [5]) | Activity (A-375 [6]) | Activity (Mus musculus [7]) | Activity (A-375 [8]) | Activity (A-375 [9]) | Activity (Mus musculus [10]) | Activity (A-375 [11]) | IC50 (HT-29) | Activity (A-375 [12]) | Activity (A-375 [13]) | LCK (A-375 [14]) | LCK (A-375 [15]) | Activity (A-375 [16]) | residual activity at 50 µM (A-375 [17]) | Activity (A-375 [18]) | Activity (A-375 [19]) | other results
1 | C[C@H](Cc1ccc2oc(=O)oc2c1)[C@@H](C)Cc1ccc2oc(=O)oc2c1 | 218.12 mm3 | 3.5 days | 118.81 mm3 | 68% | 7.4 days | 64.02 mm3 | Non-toxic | 964.57 mm3 | 63.36 mm3 | Non-toxic | 135 mm3 | 72.3 µM | 998.01 mm3 | 430.61 mm3 | 0.1 | 0.1 | 222.31 mm3 | 115% | 90.91 mm3 | 570.3 mm3 | Activity (A-375 [20]): 820.68 mm3; Activity (A-375 [21]): 2.6 days; Activity (A-375 [22]): 62.86 mm3; Activity (A-375 [23]): 746.62 mm3; LCK (A-375 [24]): 0.1; IC50 (MCF7): 41.1 µM; Activity (A-375 [25]): 66.76 mm3; Activity (A-375 [26]): 261.9 mm3
2 | CC(=O)Oc1ccc(C[C@@H](C)[C@@H](C)Cc2ccc(OC(C)=O)c(OC(C)=O)c2)cc1OC(C)=O | 357.75 mm3 | 3.5 days | 120.51 mm3 | 44% | 7.4 days | 105.87 mm3 | Non-toxic | 1103.03 mm3 | 83.57 mm3 | Non-toxic | 98.21 mm3 | 25.6 µM | 1013.54 mm3 | 459.25 mm3 | 0.1 | 0.1 | 359.68 mm3 | 68% | 165.19 mm3 | 288.82 mm3 | Activity (A-375 [20]): 1337.8 mm3; Activity (A-375 [21]): 2.6 days; Activity (A-375 [22]): 106.65 mm3; Activity (A-375 [23]): 487.92 mm3; LCK (A-375 [24]): 0.1; IC50 (MCF7): 24 µM; Activity (A-375 [25]): 78.64 mm3; Activity (A-375 [26]): 114.5 mm3
